Activity calls are given as the source filed them. No cut-off for these calls is given here.

The test system of test [1] is Nucleic Acid. As to the kind of experiment: Induction of Escherichia coli supercoiled pBR322 DNA cleavage assessed as formation of nicked DNA using bromophenol blue at 1 to 4 uM after 30 mins by agarose gel electrophoresis analysis in presence of equimolar Fe2+. The test is classed as nucleic-acid assay.
Test [2] has as its system Nucleic Acid. As to the kind of experiment: Induction of Escherichia coli [5'-32P]-end labeled 158-base pair of pBR322 DNA cleavage at G12 site using bromophenol blue and xylene cyanol FF at 1 to 10 uM after 30 mins by phosphorimager analysis in presence of equimolar Fe2+. The test is classed as nucleic-acid assay. The method in brief:
(§1)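 158-bp pBR322 restriction fragment (HindIII cut, dephosphorylated, 5'-32P-labelled with T4 polynucleotide kinase, EcoRV cut), 30,000 cpm, treated with Fe2+ plus deglycoBLM in 50 mM Tris–HCl pH 8.0 at room temperature for 30 min. Supernatant removed under vacuum, pellet heated 90 °C 10 min in formamide loading buffer and chilled on ice before denaturing gel analysis.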

The subject of test [3] is Nucleic Acid. The experiment in a line: Induction of Escherichia coli [5'-32P]-end labeled 158-base pair of pBR322 DNA cleavage at A15 site using bromophenol blue and xylene cyanol FF at 1 to 10 uM after 30 mins by phosphorimager analysis in presence of equimolar Fe2+. It counts as nucleic-acid assay. The method in brief: as §1
Test [4] deals with Nucleic Acid. The experiment in a line: Induction of Escherichia coli [5'-32P]-end labeled 64-nucleotide hairpin DNA base pair of pBR322 DNA cleavage using bromophenol blue and xylene cyanol FF at 5 to 20 uM after 30 mins by phosphorimager analysis in presence of equimolar Fe2+. The test is classed as nucleic-acid assay. The method in brief:
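64-nt hairpin DNA, 5'-32P-labelled with T4 polynucleotide kinase and purified on 16% polyacrylamide gel, 30,000 cpm, exposed to Fe2+ plus deglycoBLM in 50 mM Tris–HCl pH 8.0 at room temperature for 30 min. Dried, heated 90 °C 10 min in formamide loading buffer, then run on denaturing 16% polyacrylamide/7 M urea gel at 1800 V for 2.5 h.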

Test [5] concerns Nucleic Acid. The experiment in a line: Induction of Escherichia coli [5'-32P]-end labeled 158-base pair of pBR322 DNA cleavage using bromophenol blue and xylene cyanol FF at 1 to 10 uM after 30 mins by phosphorimager analysis in presence of equimolar Fe2+.
For test [6], the system named is Nucleic Acid. The experiment in a line: Induction of Escherichia coli supercoiled pBR322 DNA cleavage assessed as formation of linear form of DNA using bromophenol blue at 4 uM after 30 mins by agarose gel electrophoresis analysis in presence of equimolar Fe2+. It counts as nucleic-acid assay.
For test [7], the system named is Nucleic Acid. As to the kind of experiment: Induction of Escherichia coli [5'-32P]-end labeled 158-base pair of pBR322 DNA cleavage at 5'-CG11-3' site using bromophenol blue and xylene cyanol FF at 1 to 10 uM after 30 mins by phosphorimager analysis in presence of equimolar Fe2+. The test is classed as nucleic-acid assay. The method in brief:
as §1

Test [8] concerns Nucleic Acid. As to the kind of experiment: Induction of Escherichia coli [5'-32P]-end labeled 158-base pair of pBR322 DNA cleavage at 5'-CG35-3' site using bromophenol blue and xylene cyanol FF at 1 to 10 uM after 30 mins by phosphorimager analysis in presence of equimolar Fe2+. It counts as nucleic-acid assay. The procedure, abridged:
as §1

Test [9] concerns Nucleic Acid. The experiment in a line: Induction of Escherichia coli [5'-32P]-end labeled 158-base pair of pBR322 DNA cleavage at 5'-GT14-3' site using bromophenol blue and xylene cyanol FF at 1 to 10 uM after 30 mins by phosphorimager analysis in presence of equimolar Fe2+. The test is classed as nucleic-acid assay. The procedure, abridged: as §1
The subject of test [10] is Nucleic Acid. As to the kind of experiment: Induction of Escherichia coli [5'-32P]-end labeled 158-base pair of pBR322 DNA cleavage at 5'-GT17-3' site using bromophenol blue and xylene cyanol FF at 1 to 10 uM after 30 mins by phosphorimager analysis in presence of equimolar Fe2+. The test is classed as nucleic-acid assay. The method in brief:
as §1

Test [11] concerns Nucleic Acid. As to the kind of experiment: Induction of Escherichia coli [5'-32P]-end labeled 158-base pair of pBR322 DNA cleavage at 5'-GT27-3' site using bromophenol blue and xylene cyanol FF at 1 to 10 uM after 30 mins by phosphorimager analysis in presence of equimolar Fe2+. The test is classed as nucleic-acid assay. The method in brief: as §1

On to `Cc1ccccc1C[C@@H](NC(=O)[C@H](Cc1c[nH]cn1)NC(=O)c1nc([C@H](CC(N)=O)NC[C@H](N)C(N)=O)nc(N)c1C)[C@@H](O)[C@H](C)C(=O)N[C@H](C(=O)NCCc1nc(-c2nc(C(=O)NCCCNCCCCNCCCN)cs2)cs1)[C@@H](C)O`, for which the result in the test on Nucleic Acid [1], with Nucleic Acid [4] and in the test with Nucleic Acid [5] was Active. The outcome in the test with Nucleic Acid [2] and with Nucleic Acid [3] was inactive.

For the compound `Cc1c(N)nc([C@H](CC(N)=O)NC[C@H](N)C(N)=O)nc1C(=O)N[C@@H](Cc1c[nH]cn1)C(=O)N[C@H](CC(C)C)[C@@H](O)[C@H](CC(C)C)C(=O)N[C@H](C(=O)NCCc1nc(-c2nc(C(=O)NCCCNCCCCNCCCN)cs2)cs1)[C@@H](C)O`, the result with Nucleic Acid [1], in the test on Nucleic Acid [6], in the test with Nucleic Acid [4] and in the test with Nucleic Acid [5] was Active. Besides, the result with Nucleic Acid [2] and in the test on Nucleic Acid [3] was inactive.

`Cc1c(N)nc([C@H](CC(N)=O)NC[C@H](N)C(N)=O)nc1C(=O)N[C@@H](Cc1c[nH]cn1)C(=O)N[C@H](C)[C@@H](O)[C@H](Cc1ccccc1)C(=O)N[C@H](C(=O)NCCc1nc(-c2nc(C(=O)NCCCNCCCCNCCCN)cs2)cs1)[C@@H](C)O`: the result in the test on Nucleic Acid [1], with Nucleic Acid [6], with Nucleic Acid [4] and in the test on Nucleic Acid [5] was Active. For the same compound, the result in the test with Nucleic Acid [2] and in the test with Nucleic Acid [3] was inactive.

As to `Cc1c(N)nc([C@H](CC(N)=O)NC[C@H](N)C(N)=O)nc1C(=O)N[C@@H](Cc1c[nH]cn1)C(=O)N[C@H](C)[C@@H](O)[C@H](CC(C)C)C(=O)N[C@H](C(=O)NCCc1nc(-c2nc(C(=O)NCCCNCCCCNCCCN)cs2)cs1)[C@@H](C)O`, the outcome in the test on Nucleic Acid [1], in the test on Nucleic Acid [6], with Nucleic Acid [4] and in the test on Nucleic Acid [5] was Active. In addition, the result with Nucleic Acid [2] and with Nucleic Acid [3] was inactive.

For the compound `CCCC[C@H](C(=O)N[C@H](C(=O)NCCc1nc(-c2nc(C(=O)NCCCNCCCCNCCCN)cs2)cs1)[C@@H](C)O)[C@H](O)[C@@H](C)NC(=O)[C@H](Cc1c[nH]cn1)NC(=O)c1nc([C@H](CC(N)=O)NC[C@H](N)C(N)=O)nc(N)c1C`, the result with Nucleic Acid [1], with Nucleic Acid [6], with Nucleic Acid [4] and with Nucleic Acid [5] was Active. Besides, the outcome in the test with Nucleic Acid [2] and in the test with Nucleic Acid [3] was inactive.

Turning to `Cc1c(N)nc([C@H](CC(N)=O)NC[C@H](N)C(N)=O)nc1C(=O)N[C@@H](Cc1c[nH]cn1)C(=O)N[C@H](C)[C@@H](O)[C@H](C)C(=O)N[C@H](C(=O)NCCc1nc(-c2nc(C(=O)NCCCNCCCCN)cs2)cs1)[C@@H](C)O`, the result in the test on Nucleic Acid [1] and in the test with Nucleic Acid [4] was Active.

On to `Cc1c(N)nc([C@H](CC(N)=O)NC[C@H](N)C(N)=O)nc1C(=O)N[C@@H](Cc1c[nH]cn1)C(=O)N[C@H](CC(C)C)[C@@H](O)[C@H](C)C(=O)N[C@H](C(=O)NCCc1nc(-c2nc(C(=O)NCCCNCCCCNCCCN)cs2)cs1)[C@@H](C)O`, for which the outcome in the test on Nucleic Acid [1], in the test on Nucleic Acid [7], in the test on Nucleic Acid [8], in the test with Nucleic Acid [9], in the test on Nucleic Acid [10] and in the test on Nucleic Acid [11] was Active. Besides, the outcome with Nucleic Acid [4] was Active.

In the case of `Cc1c(N)nc([C@H](CC(N)=O)NC[C@H](N)C(N)=O)nc1C(=O)N[C@@H](Cc1c[nH]cn1)C(=O)N[C@H](Cc1ccccc1)[C@@H](O)[C@H](C)C(=O)N[C@H](C(=O)NCCc1nc(-c2nc(C(=O)NCCCNCCCCNCCCN)cs2)cs1)[C@@H](C)O`, the outcome in the test with Nucleic Acid [1], with Nucleic Acid [6], in the test with Nucleic Acid [4] and in the test on Nucleic Acid [5] was Active. Besides, the outcome in the test with Nucleic Acid [2] and in the test on Nucleic Acid [3] was inactive.

For the compound `Cc1c(N)nc([C@H](CC(N)=O)NC[C@H](N)C(N)=O)nc1C(=O)N[C@@H](Cc1c[nH]cn1)C(=O)N[C@H](Cc1ccccc1Br)[C@@H](O)[C@H](C)C(=O)N[C@H](C(=O)NCCc1nc(-c2nc(C(=O)NCCCNCCCCNCCCN)cs2)cs1)[C@@H](C)O`, the result in the test on Nucleic Acid [1], in the test with Nucleic Acid [6], in the test with Nucleic Acid [4] and in the test on Nucleic Acid [5] was Active. For the same compound, the outcome in the test with Nucleic Acid [2] and with Nucleic Acid [3] was inactive.

As for `CC[C@@H](C)C(NC(=O)[C@H](Cc1c[nH]cn1)NC(=O)c1nc([C@H](CC(N)=O)NC[C@H](N)C(N)=O)nc(N)c1C)[C@@H](O)[C@H](C)C(=O)N[C@H](C(=O)NCCc1nc(-c2nc(C(=O)NCCCNCCCCNCCCN)cs2)cs1)[C@@H](C)O` (single isomer, unassigned), the outcome in the test on Nucleic Acid [1], in the test on Nucleic Acid [7], in the test on Nucleic Acid [8], in the test on Nucleic Acid [9], with Nucleic Acid [10] and with Nucleic Acid [11] was Active. Also, the result in the test on Nucleic Acid [2], in the test on Nucleic Acid [3] and in the test with Nucleic Acid [4] was Active.

For `Cc1c(N)nc([C@H](CC(N)=O)NC[C@H](N)C(N)=O)nc1C(=O)N[C@@H](Cc1c[nH]cn1)C(=O)N[C@H](CC1CCCCC1)[C@@H](O)[C@H](C)C(=O)N[C@H](C(=O)NCCc1nc(-c2nc(C(=O)NCCCNCCCCNCCCN)cs2)cs1)[C@@H](C)O`, the outcome in the test with Nucleic Acid [1], in the test with Nucleic Acid [6], in the test with Nucleic Acid [4] and with Nucleic Acid [5] was Active. The result in the test on Nucleic Acid [2] and in the test on Nucleic Acid [3] was inactive.

As to `Cc1c(N)nc([C@H](CC(N)=O)NC[C@H](N)C(N)=O)nc1C(=O)N[C@@H](Cc1c[nH]cn1)C(=O)N[C@@H]([C@@H](O)[C@H](C)C(=O)N[C@H](C(=O)NCCc1nc(-c2nc(C(=O)NCCCNCCCCNCCCN)cs2)cs1)[C@@H](C)O)C(C)(C)C`, the outcome in the test with Nucleic Acid [1], in the test with Nucleic Acid [7], in the test with Nucleic Acid [8], in the test on Nucleic Acid [9], with Nucleic Acid [10] and in the test on Nucleic Acid [11] was Active. Besides, the outcome in the test with Nucleic Acid [4] was Active.

Source of the values: ChEMBL document CHEMBL1795264, “Deglycobleomycin A6 analogues modified in the methylvalerate moiety” (Bioorg Med Chem, 2011).
